Test results taken from ChEMBL document CHEMBL1148955, “Chemical constituents from the Colombian medicinal plant Maytenus laevis” (2004).
Active and inactive are the calls of the source. The calls are words filed in the database; no cut-off is given here.

Experiments:
[1] = tested on: PBMC; assay: Induction of IFN-gamma production in human PBMC at 1 ug/ml after 48 hrs by ELISA; assay type: functional, cell-based
Procedure, shortened: (§1)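 PBMCs were isolated from heparinized venous blood by Ficoll-Hypaque density gradient centrifugation. Cells were cultured at 1 × 10^6/mL in RPMI 1640 with 10% fetal calf serum, with or without compound at 1 or 10 µg/mL, for 48 h at 37 °C. Cytokines in the culture supernatants were measured by commercial ELISA kits.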

[2] = tested on: PBMC; assay: Induction of IFN-gamma production in human PBMC at 10 ug/ml after 48 hrs by ELISA; assay type: functional, cell-based; procedure, shortened: as §1
[3] = tested on: PBMC; assay: Induction of IL4 production in human PBMC at 1 ug/ml after 48 hrs by ELISA; assay type: functional, cell-based; procedure, shortened: as §1
[4] = tested on: PBMC; assay: Induction of IL12 production in human PBMC at 1 ug/ml after 48 hrs by ELISA; assay type: functional; procedure, shortened: as §1
[5] = tested on: PBMC; assay: Induction of IL10 production in human PBMC at 10 ug/ml after 48 hrs by ELISA; assay type: functional, cell-based; procedure, shortened: as §1
[6] = tested on: PBMC; assay: Induction of IL4 production in human PBMC at 10 ug/ml after 48 hrs by ELISA; assay type: functional, cell-based; procedure, shortened: as §1
[7] = tested on: PBMC; assay: Induction of TNFalpha production in human PBMC at 10 ug/ml after 48 hrs by ELISA; assay type: functional; procedure, shortened: as §1
[8] = tested on: PBMC; assay: Induction of IL10 production in human PBMC at 1 ug/ml after 48 hrs by ELISA; assay type: functional, cell-based; procedure, shortened: as §1
[9] = tested on: PBMC; assay: Induction of IL6 production in human PBMC at 10 ug/ml after 48 hrs by ELISA; assay type: functional; procedure, shortened: as §1
[10] = tested on: PBMC; assay: Induction of IL6 production in human PBMC at 1 ug/ml after 48 hrs by ELISA; assay type: functional; procedure, shortened: as §1
[11] = tested on: PBMC; assay: Induction of IL12 production in human PBMC at 10 ug/ml after 48 hrs by ELISA; assay type: functional; procedure, shortened: as §1
[12] = tested on: PBMC; assay: Induction of TNFalpha production in human PBMC at 1 ug/ml after 48 hrs by ELISA; assay type: functional; procedure, shortened: as §1

Structure (SMILES)	Activity [1]	Activity [2]	Activity [3]	Activity [4] [pg/mL]	Activity [5]	Activity [6]	Activity [7] [pg/mL]	Activity [8]	Activity [9] [pg/mL]	Activity [10] [pg/mL]	Activity [11] [pg/mL]	Activity [12] [pg/mL]
CC1(C)C(=O)CC[C@]2(C)[C@H]3CC=C4[C@@H]5C[C@]6(C)C[C@@H](OC6=O)[C@]5(C)CC[C@@]4(C)[C@]3(C)CC[C@@H]12 [WILFORLIDE B]	inactive	inactive	inactive	<7.8	inactive	inactive	<7.8	inactive	451.1	1477.6	<7.8	<7.8
CC1(C)[C@H](O)CC[C@]2(C)[C@H]3CC=C4[C@@H]5C[C@@]6(C)C[C@H](OC6=O)[C@]5(C)CC[C@@]4(C)[C@]3(C)CC[C@@H]12 [ABRUSLACTONE A]	inactive	inactive	inactive	<7.8	inactive	inactive	22.7	inactive	777.2	22.5	28.3	<7.8
C[C@@H]1[C@H]2C3=CC[C@@H]4[C@@]5(C)CC[C@@H](O)C(C)(C)[C@@H]5CC[C@@]4(C)[C@]3(C)CC[C@@]2(C)[C@@H](O)C[C@H]1C(=O)O [TRIPTOCALLIC ACID A]	inactive	inactive	inactive	<7.8	inactive	inactive	<7.8	inactive	10.6	705.7	<7.8	<7.8
CC1(C)[C@@H](O)CC[C@]2(C)[C@H]3CC=C4[C@H]5C[C@](C)(C(=O)O)C[C@@H](O)[C@]5(C)CC[C@@]4(C)[C@]3(C)CC[C@@H]12	inactive	inactive	inactive	<7.8	inactive	inactive	<7.8	inactive	297.6	57.5	<7.8	<7.8
COc1ccc([C@H]2Oc3cc(O)cc(O)c3C[C@H]2O)cc1OC	inactive	inactive	inactive	<7.8	inactive	inactive	<7.8	inactive	198.6	473.4	<7.8	<7.8
CC(=O)OC[C@]12[C@H](OC(C)=O)[C@H](OC(C)=O)[C@@H]3[C@@H](OC(C)=O)[C@@]14O[C@@]3(C)COC(=O)c1cccnc1C(C)C(C)C(=O)O[C@@H]([C@H](OC(C)=O)[C@@H]2OC(=O)c1ccccc1)[C@]4(C)O (some centres undefined) [MAYTEINE]	inactive	inactive	inactive	14.3	inactive	inactive	24.6	inactive	1576.2	1245.2	14.7	22
COc1ccc(C(=O)O[C@@H]2C[C@](C)(O)[C@H]3[C@H](O[C@@H]4O[C@H](CO)[C@@H](O)[C@H](O)[C@H]4O)OC=C[C@H]32)cc1OC	inactive	inactive	inactive	27.2	inactive	inactive	<7.8	inactive	38.1	849.5	<7.8	12.6
CC(=O)OC[C@]12[C@H](OC(=O)c3ccccc3)[C@H](OC(C)=O)[C@@H]3[C@@H](OC(C)=O)[C@@]14O[C@@]3(C)COC(=O)c1cccnc1C(C)C(C)C(=O)O[C@@H]([C@H](OC(C)=O)[C@@H]2OC(=O)c1ccccc1)[C@]4(C)O (some centres undefined) [EBENIFOLINE E III]	inactive	inactive	inactive	<7.8	inactive	inactive	<7.8	inactive	<7.8	<7.8	<7.8	<7.8
COc1c(O)cc([C@H]2Oc3c(c(O)cc(O)c3[C@H]3c4c(O)cc(O)cc4O[C@H](c4ccc(O)cc4)[C@@H]3O)C[C@H]2O)cc1O [OURATEAPROANTHOCYANIDIN A]	inactive	inactive	inactive	<7.8	inactive	inactive	<7.8	inactive	174.4	28.1	<7.8	<7.8
CC1(C)[C@H](O)CC[C@]2(C)[C@H]3CC=C4[C@@H]5C[C@](C)(C(=O)O)C[C@H](O)[C@]5(C)CC[C@@]4(C)[C@]3(C)CC[C@@H]12 [TRIPTOCALLIC ACID D]	inactive	inactive	inactive	<7.8	inactive	inactive	<7.8	inactive	<7.8	793.2	<7.8	<7.8
CC(=O)OC[C@]12[C@H](OC(C)=O)[C@H](OC(C)=O)[C@@H]3[C@@H](OC(=O)c4ccccc4)[C@@]14O[C@@]3(C)COC(=O)c1cccnc1C(C)C(C)C(=O)O[C@@H]([C@H](OC(C)=O)[C@@H]2OC(=O)c1ccccc1)[C@]4(C)O (some centres undefined)	inactive	inactive	inactive	17.3	inactive	inactive	<7.8	inactive	260.8	463	<7.8	26.7
COc1c(O)cc([C@H]2Oc3cc(O)cc(O)c3C(=O)[C@H]2O)cc1O	inactive	inactive	inactive	<7.8	inactive	inactive	<7.8	inactive	470.4	279.4	<7.8	<7.8
CC1(C)[C@H](O)CC[C@]2(C)[C@H]3CC=C4[C@@H]5C[C@](C)(C(=O)O)C[C@@H](O)[C@]5(C)CC[C@@]4(C)[C@]3(C)CC[C@@H]12	inactive	inactive	inactive	<7.8	inactive	inactive	<7.8	inactive	16.2	32.2	<7.8	<7.8
C[C@H]1C(=O)CC[C@@H]2[C@]1(C)CC[C@H]1[C@@]2(C)CC[C@@]2(C)[C@@H]3CC(C)(C)CC[C@]3(CO)CC[C@]12C [CANOPHYLLOL]	inactive	inactive	inactive	47.3	inactive	inactive	322.9	inactive	2579.2	2579.3	104.3	132.5
CC1(C)[C@@H](O)CC[C@]2(C)[C@H]3CC=C4[C@@H]5C[C@](C)(C(=O)O)C[C@H](O)[C@]5(C)CC[C@@]4(C)[C@]3(C)CC[C@@H]12 [MAYTENFOLIC ACID]				<7.8			<7.8		76.1	380	<7.8	<7.8
